Only some compounds are listed: those with a hit (about 2.9% of all), similar ones and a draw of the others.
SENP1 FRET inh: SENP1 (human) catalytic domain inhibition; inhibition, % at 10 µM; hit rate 0.21% among 360,000; Q9P0U3; recombinant SENP1 catalytic domain, CyPet-SUMO1-YPet FRET cleavage;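 active means inhibition at least 30% at 10 µM, raw YFP signal under a set limit, fluorescence ratio 0.5 to 1.5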;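 further: 0% = enzyme with DMSO and 100% = no enzyme wells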
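Test system: hSENP1 catalytic domain, recombinant; Amount: 20 pM final SENP1 enzyme; Medium: Tris pH 8 buffer plus EDTA, NaCl, BME, BSA, NP40, catalase; Schedule: 50 min enzyme reaction, room temperature, light-protected; Technique: FRET fluorescence in CFP and YFP emission channels; Controls: no-enzyme wells low, DMSO-plus-enzyme wells high control.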
SENP8 block-1: inhibitors of human SENP8 protease | hit rate 1.2% among 330,000 | AID 2540 | purified SENP8, Z-RLRGG-aminoluciferin cleavage, luminescence | inhibition, % at 10 µM; in the data active means inhibition above about 50%
SENP8 block-2: SENP8 (human) protease inhibition; Q96LD8; recombinant SENP8, Nedd8 substrate fluorescence; inhibition, % at 20 µM; hit rate 0.64% among 360,000; AID 602440; in the data active means inhibition mostly above about 40%, no sharp cut-off; inactive means mostly below about 27%
SENP7 block: blocks the human protease SENP7; Q9BQF6; recombinant SENP7, Z-RLRGG-aminoluciferin luminescence, 40 min; inhibition, % at 5 µM; hit rate 1.5% among 330,000;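 active means inhibition above about 50% at the single test dose, limit read from the data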;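 further: plate controls were DMSO with enzyme for no effect and no enzyme buffer wells for full effect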
SENP6 block: blocks the human protease SENP6 | Q9GZR1 | Recombinant SENP6 catalytic domain, aminoluciferin luminescence | inhibition, % at 10 µM | hit rate 1.8% among 330,000 | AID 2599;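 active means inhibition above about 50% at the single tested dose, limit read from the data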;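 further: plate controls were DMSO wells with enzyme for no effect and DMSO wells lacking enzyme for full effect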
Target sequence (Q9GZR1 628-1112 limits assumed): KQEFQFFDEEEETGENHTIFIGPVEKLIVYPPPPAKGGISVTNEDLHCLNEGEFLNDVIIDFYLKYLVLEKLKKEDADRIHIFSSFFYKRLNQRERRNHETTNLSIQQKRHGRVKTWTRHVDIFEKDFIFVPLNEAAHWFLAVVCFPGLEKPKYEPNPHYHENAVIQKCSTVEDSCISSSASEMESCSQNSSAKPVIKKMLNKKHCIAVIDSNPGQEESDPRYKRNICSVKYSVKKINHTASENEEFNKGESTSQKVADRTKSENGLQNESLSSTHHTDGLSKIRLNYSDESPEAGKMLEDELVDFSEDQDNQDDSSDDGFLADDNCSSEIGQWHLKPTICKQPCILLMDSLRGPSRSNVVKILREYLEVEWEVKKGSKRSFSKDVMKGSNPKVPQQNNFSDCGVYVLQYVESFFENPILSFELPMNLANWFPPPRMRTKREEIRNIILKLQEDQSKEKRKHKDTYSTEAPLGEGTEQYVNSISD
Apaf1 inhib: blocks human Apaf-1 apoptosome activity | O14727 | reconstituted apoptosome caspase-3 activity, DEVD-Rh110 fluorescence | inhibition, % at 20 µM | hit rate 0.71% among 330,000; active means inhibition of at least 40% at 20 µM;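 further: plate controls were DMSO wells for no effect and DEVD-CHO caspase inhibitor wells for full effect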
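System: Apoptosome proteins | Medium: Hepes pH 7.5 with detergent and BSA | Also added: Cytochrome c trigger plus (Z-DEVD)2-Rh110 caspase-3 substrate | Incubation: 30 min compound preincubation, 50 min activation, room temperature | Detection: Rhodamine 110 fluorescence at Ex 480/Em 540 nm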
SENP1 conf: SENP1 (human) inhibition, single concentration confirmation. AID 651678. inhibition, % at 10 µM. recombinant SENP1, CyPet-SUMO1-YPet FRET cleavage. shares compounds with SENP1 FRET inh. hit rate 34% among 520; in the data active means inhibition mostly above about 35%, no sharp cut-off; inactive means mostly below about 32%;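 further: 0% = enzyme with DMSO and 100% = no enzyme control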
SENP1 kinetic: confirmation of human SENP1 SUMO protease inhibitors, kinetic. shares compounds with SENP1 FRET inh. recombinant SENP1, CyPet-SUMO1-YPet FRET kinetic cleavage. inhibition, % at 10 µM. hit rate 26% among 520. AID 651690; in the data active means inhibition mostly above about 32%, no sharp cut-off; inactive means mostly below about 29%;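 further: 0% = DMSO with enzyme and 100% = no enzyme substrate only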
* hit, by the source's call; · = no result given.

SMILES | SENP1 FRET inh | SENP8 block-1 | SENP8 block-2 | SENP7 block | SENP6 block | Apaf1 inhib | SENP1 conf | SENP1 kinetic
COc1cc(NC2=Nc3cccc4cccc2c34)cc(OC)c1OC | 68* | 4 | 17 | -5 | -2 | 10 | 39* | 22
Cc1ccccc1CN1CCCC(C(=O)Nc2ccccc2Oc2cccnc2)C1 (stereo unspecified) | -2 | -2 | -1 | 6 | 3 | 14 | · | ·
Cc1ccnc(Nc2nc(-c3ccc(O)c(O)c3)cs2)c1 | 1 | 12 | 14 | -15 | 3 | 12 | · | ·
CCC(=O)OCCNc1cc(SCCC(=O)OC)c2nonc2c1[N+](=O)[O-] | -28 | 13 | 32 | 11 | 37 | 24 | · | ·
Cc1nc(NC(=O)c2ccccc2)sc1-c1csc(Nc2cccc(F)c2)n1 | · | 30 | · | 10 | 47 | -13 | · | ·
CCCCn1nnnc1C(C1CC1)N1CCN(C/C=C/c2ccccc2)CC1 (stereo unspecified) | -3 | · | 11 | · | · | · | · | ·
COC(=O)CSc1nc2cc(OC)ccc2cc1C#N | 37* | 21 | -46 | 4 | 24 | 2 | 16 | 3
Cc1ccc(S(=O)(=O)N2CCN(Cc3cc(=O)n4ccccc4n3)CC2)c(C)c1 | -2 | 1 | -158 | 1 | -3 | -1 | · | ·
O=C(Nc1ccccc1N1CCCCC1)c1ccc(-c2ccc(Cl)cc2)o1 | 0 | -8 | -56 | -2 | 2 | 24 | · | ·
Cc1ccc(-c2nc3ncccn3c2Nc2ccc3c(c2)OCCO3)o1 | 53* | -4 | 13 | 1 | 4 | 1 | 19 | 14
CCc1nnc(NC(=O)CCN2C(=O)/C(=C/c3cc(OC)c(OC)c(OC)c3)SC2=S)s1 | 48* | 9 | 20 | 4 | -8 | 4 | 39* | 29
Cc1ccc(S(=O)(=O)NCc2ccccc2)cc1C(=O)NCC(C)(C)N1CCOCC1 | 1 | -7 | 24 | 3 | -9 | 12 | · | ·
COc1cccc(CNC(=O)C2CSC3(C)CCC(=O)N23)c1 (stereo unspecified) | 38* | 11 | -6 | -3 | 9 | 2 | -3 | 0
Cc1[nH]c(C)c(S(=O)(=O)N2CCCCC2C)c1C(=O)N1CCCC1 (stereo unspecified) | 1 | -4 | -2 | -1 | 11 | -4 | · | ·
Cc1cc(-c2ccccc2)nc(=O)[nH]1 | 35* | -10 | -16 | -6 | 0 | 2 | 1 | 13
O=C(O)Cn1c(O)c(C2=c3ccccc3=NC2=O)sc1=O | 66* | -2 | 21 | 3 | -7 | 1 | 67* | 36*
Cc1cc(C)c(C(=O)OCC(=O)Nc2cccc(S(=O)(=O)N3CCCCC3)c2)c(C)c1 | 0 | 4 | 8 | 5 | -6 | 12 | · | ·
O=C1Nc2ccccc2Oc2cc([N+](=O)[O-])cc(Oc3ccccc3)c21 | 59* | 2 | 21 | 7 | 6 | 13 | 16 | 8
Cc1cc(NC(=O)CSc2nc3c(C)ccc(C)c3cc2C#N)no1 | 68* | 10 | -92 | -6 | 4 | -2 | 15 | 12
COC(=O)Nc1sc2c(c1C(N)=O)CCC(C)C2 (stereo unspecified) | 41* | -7 | 17 | -2 | 5 | 7 | -8 | 2
CC1(Cc2cc(Cl)ccc2C(F)(F)F)C(=O)Nc2cc(-c3ccccc3Cl)ccc21 (stereo unspecified) | -1 | · | 14 | · | · | · | · | ·

Screening results from PubChem.
